Data set [1] addresses T1, Type-1 angiotensin II receptor (Homo sapiens, UniProt P30556).
T1 sequence (P30556 whole entry): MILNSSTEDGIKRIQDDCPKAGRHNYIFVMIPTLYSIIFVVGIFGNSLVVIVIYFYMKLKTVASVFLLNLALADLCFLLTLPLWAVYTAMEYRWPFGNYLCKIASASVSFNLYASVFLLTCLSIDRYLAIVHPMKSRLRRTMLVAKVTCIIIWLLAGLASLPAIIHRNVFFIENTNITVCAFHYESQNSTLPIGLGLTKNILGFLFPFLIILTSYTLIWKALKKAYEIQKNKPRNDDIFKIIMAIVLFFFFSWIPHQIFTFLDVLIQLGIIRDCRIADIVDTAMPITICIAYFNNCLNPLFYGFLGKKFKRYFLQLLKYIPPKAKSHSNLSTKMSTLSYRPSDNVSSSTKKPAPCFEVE
Nature of the data set: Displacement of [3H]-Angiotensin 2 from human AT1 receptor transfected in CHOK1 cells preincubated for 30 mins with bovine serum albumin followed by radioligand addition by liquid scintillation counting. The data set is classed as cell-based, CHO-K1.

Data set [2] has as its target T1, Type-1 angiotensin II receptor. Nature of the data set: Displacement of [3H]-Asp-{Nomega-[N-(4-propanoylaminobutyl)aminocarbonyl]}Arg-ValTyr-Ile-His-Pro-Phe-OH Tris(hydrotrifluoroacetate) from human AT1 receptor transfected in CHO cells co-expressing Galpha16-mtAEQ after 2 hrs by liquid scintillation counting. Format: cell-based.
The target of data set [3] is T2, Neurotensin receptor type 1 (Homo sapiens, UniProt P30989). Nature of the data set: biochemical.
The target of data set [4] is T2, Neurotensin receptor type 1. Nature of the data set: Binding affinity to human NTSR1 receptor transfected in CHO cells co-expressing Galpha16-mtAEQ after 2 hrs by liquid scintillation counting. Format: cell-based.
For data set [5] the target is unchanged. The experiment in a line: biochemical. The source holds these as a separate data set.
For data set [6], the target named is T1, Type-1 angiotensin II receptor. The experiment in a line: biochemical.
The nature of data set [7]: Binding affinity to AT1 receptor natively expressed in rat mesangial cells. The data set is classed as cell-based.
A short description of data set [8]: Chemical stability of compound at 150 uM at pH 7 at 21 degC after 24 to 48 hrs by reversed-phase HPLC analysis. To be noted: buffer, pH 7, 150 µM. The data set is classed as physicochemical. Summed up: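 Peptide incubated in phosphate buffer (PBS), pH 7.0, 21 °C, for 24 or 48 h. Remaining intact peptide assessed from reversed-phase HPLC chromatograms.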
Data set [9] can be described thus: Drug degradation in CHO cells expressing human AT1 receptor at 50 uM after 2 hrs by reversed-phase HPLC analysis. Format: ADME, cell-based, Cricetulus griseus. To be noted: chinese hamster, read-out: Drug degradation. A digest of the protocol:
(§1)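 Stability tested under binding-assay conditions for up to 6 h: AT1 ligands with CHO-hAT1 cells and NTSR1 ligands with HT-29 cells. Samples analysed by reversed-phase HPLC chromatography.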

The nature of data set [10]: Drug degradation in CHO cells expressing human AT1 receptor at 50 uM after 6 hrs by reversed-phase HPLC analysis. Format: ADME, cell-based, Cricetulus griseus. The following applies: chinese hamster, read-out: Drug degradation. A digest of the protocol:
as §1

Data set [11] can be described thus: Chemical stability of compound at 200 uM at pH 7 at 21 degC after 24 to 48 hrs by reversed-phase HPLC analysis. To be noted: buffer, pH 7, 200 µM. The data set is classed as physicochemical. Summed up: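 Peptide incubated in phosphate buffer (PBS), pH 7.0, 21 °C, for 24 or 48 h. Remaining intact peptide assessed by reversed-phase HPLC chromatograms.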
Data set [12] concerns the target T1, Type-1 angiotensin II receptor. Nature of the data set: Agonist activity at human AT1 receptor transfected in CHO cells co-expressing Galpha16-mtAEQ assessed as induction of intracellular Ca2+ mobilization by bioluminescence assay. The data set is classed as functional, cell-based.
Data set [13] is described as follows: Drug degradation in human HT-29 cells at 50 uM after 6 hrs by reversed-phase HPLC analysis. Format: ADME, cell-based. To be noted: read-out: Drug degradation. Summed up: as §1
In data set [14] the target is T2, Neurotensin receptor type 1. Nature of the data set: Displacement of [3H]-{Nomega-[N-(4-propanoylaminobutyl)aminocarbonyl]}Arg-Arg-ProTyr-Ile-Leu-OH Tris(hydrotrifluoroacetate) from NTSR1 in human HT-29 cells after 2 hrs by liquid scintillation counting. Format: cell-based.
Data set [15] has the same target. The experiment in a line: Agonist activity at NTSR1 in human HT-29 cells assessed as induction of intracellular Ca2+ mobilization by fura-2 dye-based spectrofluorimetric analysis. The following applies: read-out: EC50. Format: functional, cell-based.
In data set [16] the target is Neurotensin receptor type 2 (Homo sapiens, UniProt O95665). The experiment in a line: Displacement of [3H]NT(8 to 13 residues) from human NTSR2 expressed in HEK293 cell membranes.
Data set [17] addresses T2, Neurotensin receptor type 1. The experiment in a line: Displacement of [3H]-{Nomega-[N-(4-propanoylaminobutyl)aminocarbonyl]}Arg-Arg-ProTyr-Ile-Leu-OH Tris(hydrotrifluoroacetate) from human NTSR1 transfected in CHO cells co-expressing Galpha16-mtAEQ after 2 hrs by liquid scintillation counting. Format: cell-based.
Data set [18] in a line: Drug degradation in human HT-29 cells at 50 uM after 2 hrs by reversed-phase HPLC analysis. Format: ADME, cell-based. The following applies: read-out: Drug degradation. A digest of the protocol: as §1
Data set [19] has as its target T3, Neuropeptide FF receptor 2 (Homo sapiens, UniProt Q9Y5X5). Nature of the data set: Binding affinity to human NPFF2 receptor expressed in CHO cell membranes after 1 hr by liquid scintillation spectrophotometric counting.
The target of data set [20] is T3, Neuropeptide FF receptor 2. The experiment in a line: Displacement of [3H]EYE from human NPFF2 receptor expressed in CHO cell membranes after 1 hr by liquid scintillation spectrophotometric counting.

*1 amine or outer side, *2 acyl side, *3 side chain or, on linkers, in order; H or OH if unused. Where a SMILES comes first, the peptide text is derived from it. [ ]: non-standard residue; d: D form. X1 = CCC(=O)NCCCCNC(=O)/N=C(\N)NCCC[C@H](N[*:1])C(=O)[*:2]

T2 sequence (P30989 whole entry): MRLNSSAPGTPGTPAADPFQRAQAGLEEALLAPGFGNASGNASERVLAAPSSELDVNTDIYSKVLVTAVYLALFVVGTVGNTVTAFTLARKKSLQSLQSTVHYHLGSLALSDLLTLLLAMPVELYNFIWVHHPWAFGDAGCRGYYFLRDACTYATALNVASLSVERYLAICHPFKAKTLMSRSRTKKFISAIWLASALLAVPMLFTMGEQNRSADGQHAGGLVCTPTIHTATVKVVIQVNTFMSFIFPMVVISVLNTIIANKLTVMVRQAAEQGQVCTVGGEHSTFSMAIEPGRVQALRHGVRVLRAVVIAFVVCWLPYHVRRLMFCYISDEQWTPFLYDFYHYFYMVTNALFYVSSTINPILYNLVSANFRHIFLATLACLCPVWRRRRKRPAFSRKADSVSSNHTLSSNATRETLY
T3 sequence (Q9Y5X5 whole entry): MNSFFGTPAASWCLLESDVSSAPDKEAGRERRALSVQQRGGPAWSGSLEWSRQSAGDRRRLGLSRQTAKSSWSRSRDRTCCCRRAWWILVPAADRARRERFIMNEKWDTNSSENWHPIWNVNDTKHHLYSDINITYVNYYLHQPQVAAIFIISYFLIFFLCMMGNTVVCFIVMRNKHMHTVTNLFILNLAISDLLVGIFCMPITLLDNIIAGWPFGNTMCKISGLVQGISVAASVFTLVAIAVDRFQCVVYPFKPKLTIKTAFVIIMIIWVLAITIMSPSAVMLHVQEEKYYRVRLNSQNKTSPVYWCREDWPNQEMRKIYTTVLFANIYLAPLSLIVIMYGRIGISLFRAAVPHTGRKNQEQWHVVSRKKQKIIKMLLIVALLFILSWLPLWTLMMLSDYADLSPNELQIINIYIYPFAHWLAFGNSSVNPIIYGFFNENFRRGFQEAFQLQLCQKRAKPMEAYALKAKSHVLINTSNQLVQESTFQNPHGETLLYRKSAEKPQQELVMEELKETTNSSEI
Chain of Neurotensin receptor type 2 (O95665 whole entry, the tested form may be a part): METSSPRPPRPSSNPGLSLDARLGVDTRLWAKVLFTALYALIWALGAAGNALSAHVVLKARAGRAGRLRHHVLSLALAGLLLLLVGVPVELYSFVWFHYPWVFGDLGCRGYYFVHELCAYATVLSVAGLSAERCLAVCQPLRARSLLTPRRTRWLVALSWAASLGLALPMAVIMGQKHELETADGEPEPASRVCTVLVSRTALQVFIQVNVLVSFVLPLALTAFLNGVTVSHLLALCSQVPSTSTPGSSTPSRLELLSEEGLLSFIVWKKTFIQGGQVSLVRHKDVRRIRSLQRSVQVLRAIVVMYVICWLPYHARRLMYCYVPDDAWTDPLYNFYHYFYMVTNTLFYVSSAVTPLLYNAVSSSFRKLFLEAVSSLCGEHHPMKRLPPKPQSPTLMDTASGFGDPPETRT

`CCOc1nc2cccc(C(=O)O)c2n1Cc1ccc(-c2ccccc2-c2nnn[nH]2)cc1`: the IC50 is 0.69 nM in data set [1] and 10.7 nM in data set [2]. The affinity in data set [2], expressed as Ki, was 3.5 nM.

As to `O=C(O)C(F)(F)F.O=C(O)C(F)(F)F.O=C(O)C(F)(F)F.[3H]CC([3H])C(=O)NCCCCNC(=O)/N=C(\N)NCCC[C@H](N)C(=O)N[C@@H](CCCNC(=N)N)C(=O)N1CCC[C@H]1C(=O)N[C@@H](Cc1ccc(O)cc1)C(=O)N[C@H](C(=O)N[C@@H](CC(C)C)C(=O)O)[C@@H](C)CC` (stereo not given in full), the Kd in data set [3] was determined as 0.51 nM; in data set [4], 0.58 nM; in data set [5], 0.44 nM.

Take `O=C(O)C(F)(F)F.O=C(O)C(F)(F)F.O=C(O)C(F)(F)F.[3H]CC([3H])C(=O)NCCCCNC(=O)/N=C(\N)NCCC[C@H](NC(=O)[C@@H](N)CC(=O)O)C(=O)N[C@H](C(=O)N[C@@H](Cc1ccc(O)cc1)C(=O)N[C@H](C(=O)N[C@@H](Cc1cnc[nH]1)C(=O)N1CCC[C@H]1C(=O)N[C@@H](Cc1ccccc1)C(=O)O)[C@@H](C)CC)C(C)C` (stereo not given in full): the Kd in [6] is 0.94 nM; in [7], 1.5 nM.

As for `CC[C@H](C)[C@H](NC(=O)[C@H](Cc1ccc(O)cc1)NC(=O)[C@@H]1CCCN1C(=O)[C@H](CCCNC(=N)N)NC(=O)[C@@H](N)CCCN/C(N)=N/C(=O)NCCCCNC(=O)CCCCCN1\C(=C/C=C/C=C/C2=[N+](C)c3ccccc3C2(C)C)C(C)(C)c2ccccc21)C(=O)N[C@@H](CC(C)C)C(=O)O.O=C(O)C(F)(F)F.O=C(O)C(F)(F)F.O=C(O)C(F)(F)F.O=C(O)C(F)(F)F.[Br-]`, the Stability result in data set [8] is listed as “Stable”.

With `CCC(=O)NCCCCNC(=O)/N=C(\N)NCCC[C@H](NC(=O)[C@@H](N)CC(=O)O)C(=O)N[C@H](C(=O)N[C@@H](Cc1ccc(O)cc1)C(=O)N[C@H](C(=O)N[C@@H](Cc1cnc[nH]1)C(=O)N1CCC[C@H]1C(=O)N[C@@H](Cc1ccccc1)C(=O)O)[C@@H](C)CC)C(C)C.O=C(O)C(F)(F)F.O=C(O)C(F)(F)F.O=C(O)C(F)(F)F` (H-D[X1]VYIHPF-OH), in data set [9], the metabolised at 2 h, 50 µM was < 5.5%. The metabolised at 6 h, 50 µM in data set [10] is < 2%. In addition, in [11], the Stability entry is “Stable”. Further, the EC50 in data set [12] worked out at 1.1 nM. Besides, in data set [2], the IC50 was 2.19 nM and the Ki worked out at 0.71 nM.

With `CCC(=O)NCCCCNC(=O)/N=C(\N)NCCC[C@H](N)C(=O)N[C@@H](CCCNC(=N)N)C(=O)N1CCC[C@H]1C(=O)N[C@@H](Cc1ccc(O)cc1)C(=O)N[C@H](C(=O)N[C@@H](CC(C)C)C(=O)O)[C@@H](C)CC.O=C(O)C(F)(F)F.O=C(O)C(F)(F)F.O=C(O)C(F)(F)F` (H-[X1]RPYIL-OH), the metabolised at 6 h, 50 µM in data set [13] is < 4%. Moreover, in [11], the Stability result is “Stable”. This compound had an IC50 in [14] of 1.35 nM. Besides, the Ki in [14] was found to be 0.47 nM; in data set [16], 2.5 nM; in data set [17], 0.63 nM. Also, in data set [15], the EC50 came to 2 nM. In addition, in data set [18], the metabolised at 2 h, 50 µM was < 4%.

H-EYWSLAAPQRF-NH2: the Kd in data set [19] amounted to 0.54 nM. In data set [20], this compound gave a Ki of 0.53 nM.

The record behind these values is ChEMBL document CHEMBL3784921, “Mimicking of Arginine by Functionalized N(ω)-Carbamoylated Arginine As a New Broadly Applicable Approach to Labeled Bioactive Peptides: High Affinity Angiotensin, Neuropeptide Y, Neuropeptide FF, and Neurotensin Receptor Ligands As Examples” (J Med Chem, 2016).
